Measurements as given in ChEMBL document CHEMBL4334469, “Integrated Synthetic, Biophysical, and Computational Investigations of Covalent Inhibitors of Prolyl Oligopeptidase and Fibroblast Activation Protein α” (J Med Chem, 2019).
Activity calls are given as the source filed them. The calls are words filed in the database; no cut-off is given here. Peptide text beside a SMILES is read from it. * marks the point of attachment. Cbz = O=C(OCc1ccccc1)*

Assays:
Prolyl endopeptidase FAP = target: T1, Prolyl endopeptidase FAP (Homo sapiens, UniProt Q12884); assay: Inhibition of FAP (unknown origin)
T1 sequence (Q12884 whole entry): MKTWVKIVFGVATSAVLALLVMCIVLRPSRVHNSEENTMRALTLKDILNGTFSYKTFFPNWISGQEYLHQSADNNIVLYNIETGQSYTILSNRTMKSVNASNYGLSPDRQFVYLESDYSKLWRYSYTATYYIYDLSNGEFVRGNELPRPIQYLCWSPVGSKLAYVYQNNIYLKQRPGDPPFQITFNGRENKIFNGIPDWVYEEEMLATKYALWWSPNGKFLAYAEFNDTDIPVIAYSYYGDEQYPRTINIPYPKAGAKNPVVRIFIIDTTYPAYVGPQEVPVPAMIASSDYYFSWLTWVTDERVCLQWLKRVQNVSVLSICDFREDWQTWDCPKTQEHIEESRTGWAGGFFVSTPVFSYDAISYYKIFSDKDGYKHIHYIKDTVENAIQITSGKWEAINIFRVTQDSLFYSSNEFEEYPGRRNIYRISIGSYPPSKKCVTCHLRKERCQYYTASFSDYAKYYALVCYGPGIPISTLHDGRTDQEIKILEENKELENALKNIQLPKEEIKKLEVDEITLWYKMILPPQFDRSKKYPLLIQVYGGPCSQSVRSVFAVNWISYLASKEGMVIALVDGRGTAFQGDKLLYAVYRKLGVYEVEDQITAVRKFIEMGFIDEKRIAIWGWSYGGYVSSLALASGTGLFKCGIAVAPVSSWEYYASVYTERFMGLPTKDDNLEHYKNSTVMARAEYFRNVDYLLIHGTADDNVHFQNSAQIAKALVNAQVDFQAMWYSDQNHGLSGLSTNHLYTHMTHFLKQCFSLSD

[1] = target: Prolyl endopeptidase FAP (Homo sapiens) (UniProt Q12884); assay: Inhibition of human recombinant FAP at 100 uM using fluorogenic DPP substrate1 relative to control
[2] = target: Prolyl endopeptidase FAP (Homo sapiens) (UniProt Q12884); assay: Inhibition of human recombinant FAP at 10 uM using fluorogenic DPP substrate1 relative to control
Prolyl endopeptidase = target: T2, Prolyl endopeptidase (Homo sapiens, UniProt P48147); assay: (§1) Inhibition of recombinant human POP pre-incubated for 30 mins before addition of ZGP-pNA substrate by absorbance assay
T2 sequence (P48147 whole entry): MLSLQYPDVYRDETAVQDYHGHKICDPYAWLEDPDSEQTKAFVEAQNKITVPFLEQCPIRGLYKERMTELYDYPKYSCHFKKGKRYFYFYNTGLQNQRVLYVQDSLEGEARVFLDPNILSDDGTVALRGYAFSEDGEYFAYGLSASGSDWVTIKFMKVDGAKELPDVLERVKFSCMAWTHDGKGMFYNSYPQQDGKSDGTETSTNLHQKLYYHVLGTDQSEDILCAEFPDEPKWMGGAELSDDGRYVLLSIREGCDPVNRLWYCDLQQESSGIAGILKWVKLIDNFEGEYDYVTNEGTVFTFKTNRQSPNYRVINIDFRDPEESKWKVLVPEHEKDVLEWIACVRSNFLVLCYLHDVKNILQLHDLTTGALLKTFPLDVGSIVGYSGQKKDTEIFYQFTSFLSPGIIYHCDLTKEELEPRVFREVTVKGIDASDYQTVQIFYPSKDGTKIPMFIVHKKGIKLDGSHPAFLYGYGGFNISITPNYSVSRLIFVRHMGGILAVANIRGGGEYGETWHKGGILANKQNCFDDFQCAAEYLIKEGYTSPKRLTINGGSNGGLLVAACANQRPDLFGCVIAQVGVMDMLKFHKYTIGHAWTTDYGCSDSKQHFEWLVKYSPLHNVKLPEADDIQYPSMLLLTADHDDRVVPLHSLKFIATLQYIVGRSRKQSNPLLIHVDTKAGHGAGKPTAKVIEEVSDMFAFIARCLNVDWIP

[3] = Drug metabolism in buffer assessed as formation of [(2R)-1-(2-benzyl-3-oxo-isoindoline-4-carbonyl)pyrrolidin-2-yl]boronic acid after 10 mins by LC-MS analysis
How it was run: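 Boronic ester hydrolysis was followed by LC-MS (UHPLC-QTOF, positive ESI). Ester from a 100 mM DMSO stock was diluted 1:10 into buffer in a capped autosampler vial. Aliquots were taken at 5 min intervals and loop-injected in 1:1 water/acetonitrile with 0.1% formic acid. The boronic ester remaining was tracked over time.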

[4] = target: T3, Prolyl endopeptidase (Homo sapiens) (UniProt P48147); assay: as §1
T3 sequence (whole entry): T2 sequence (P48147 whole entry)

| Structure (SMILES) | inhibition [1] | also measured |
| --- | --- | --- |
| CC(C)[C@H](NC(=O)c1ccncc1)C(=O)N1CCC[C@H]1B(O)O |  | IC50 (Prolyl endopeptidase FAP): > 100 µM |
| O=C[C@@H]1CCCN1C(=O)c1cccc2c1C(=O)N(Cc1ccccc1)C2 | 80% | inhibition [2]: 11% |
| N#C[C@@H]1C[C@H](F)CN1C(=O)c1cccc2c1C(=O)N(Cc1ccccc1)C2 | < 5% | Ki (Prolyl endopeptidase): 0.17 µM |
| CC1(C)[C@H]2C[C@@H]3OB([C@@H]4CCCN4C(=O)c4cccc5c4C(=O)N(Cc4ccccc4)C5)O[C@]3(C)[C@@H]1C2 | < 5% | Drug metabolism [3]: 90% |
| O=C(c1cccc2c1C(=O)N(Cc1ccccc1)C2)N1CC[C@@H](F)C1 | < 5% |  |
| O=C(c1cccc2c1C(=O)N(Cc1ccccc1)C2)N1CC[C@H](F)C1 | < 5% |  |
| N#C[C@@H]1C[C@@H](F)CN1C(=O)c1cccc2c1C(=O)N(Cc1ccccc1)C2 | < 5% | Ki (Prolyl endopeptidase): > 100 µM |
| N#C[C@@H]1CCCN1C(=O)c1cccc2c1C(=O)N(Cc1ccccc1)C2 | 20% |  |
| O=C[C@@H]1CCCN1C(=O)[C@@H]1CCCN1C(=O)OCc1ccccc1 (Cbz-Pro-Pro-aldehyde) | < 5% |  |
| N#C[C@@H]1CC(F)(F)CN1C(=O)c1cccc2c1C(=O)N(Cc1ccccc1)C2 | < 5% | Ki (Prolyl endopeptidase): 3.3 µM |
| O=C(c1cccc2c1C(=O)N(Cc1ccccc1)C2)N1CCCC1 | < 5% |  |
| CC1(C)[C@@H]2C[C@@H](O)[C@@](C)(O)[C@H]1C2 |  | inhibition [4]: inactive |
